Series [1] in a line: Mutagenicity in Escherichia coli WP2 in presence of metabolic activation by Ames test. It counts as toxicity. The procedure, abridged:
(§1)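 Reverse-mutation test in Salmonella typhimurium TA1537, TA1535, TA98 and TA100 and in E. coli WP2 uvrA, run with and without metabolic activation.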

Series [2] can be described thus: Ratio of drug uptake in Wistar rat brain to plasma at 3 mg/kg, po by LC-MS/MS analysis. Type of series: ADME, organism-based. To be noted: brain and plasma, read-out: BPR. In short, it runs like this:
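Fasted male Wistar rats were dosed orally with water for injection as the vehicle. Total brain and plasma concentrations were measured at 1 h after dosing and expressed as a ratio.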

Series [3] in a line: Dissociation constant, pKa2 of the compound by potentiometric titration assay. It counts as physicochemical.
Series [4] deals with Rattus norvegicus. Kind of series: Effect on striatal dopamine levels in Wistar rat at 100 mg/kg, po by microdialysis. Type of series: ADME, organism-based. The following applies: in vivo.
The nature of series [5]: Metabolic stability in human hepatocytes after 30 mins by LC-MS/MS analysis. It counts as ADME, cell-based, Hepatocyte. The following applies: read-out: Stability.
A short description of series [6]: Mutagenicity in Salmonella typhimurium TA100 in absence of metabolic activation by Ames test. To be noted: salmonella enterica subsp. enterica serovar typhimurium. Type of series: toxicity. The procedure, abridged:
as §1
For orientation: The Ames test detects mutagens through reverse mutation in bacteria.

The nature of series [7]: Mutagenicity in Salmonella typhimurium TA1537 in absence of metabolic activation by Ames test. Type of series: toxicity. The following applies: salmonella enterica subsp. enterica serovar typhimurium.
In series [8] the target is T1, Cytochrome P450 1A2 (Homo sapiens, UniProt P05177).
T1 sequence (P05177 whole entry): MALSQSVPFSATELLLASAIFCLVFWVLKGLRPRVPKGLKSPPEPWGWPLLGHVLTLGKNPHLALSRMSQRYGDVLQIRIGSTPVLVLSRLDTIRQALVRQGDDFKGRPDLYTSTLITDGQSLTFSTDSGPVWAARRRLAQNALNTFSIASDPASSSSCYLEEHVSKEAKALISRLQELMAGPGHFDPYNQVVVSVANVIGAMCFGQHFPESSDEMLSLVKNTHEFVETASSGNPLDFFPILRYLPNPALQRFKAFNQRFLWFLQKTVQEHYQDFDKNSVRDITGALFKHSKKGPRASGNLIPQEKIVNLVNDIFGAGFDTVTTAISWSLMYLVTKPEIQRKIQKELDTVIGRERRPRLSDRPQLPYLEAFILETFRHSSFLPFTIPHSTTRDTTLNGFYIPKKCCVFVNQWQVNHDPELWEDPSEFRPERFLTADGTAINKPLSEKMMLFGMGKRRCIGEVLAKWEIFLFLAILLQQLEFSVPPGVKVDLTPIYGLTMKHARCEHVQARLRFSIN
Kind of series: Inhibition of CYP1A2 (unknown origin). It counts as ADME.

A short description of series [9]: AUC (0 to 24 hrs) in Wistar rat at 3 mg/kg, po by LC-MS/MS analysis. Type of series: ADME, organism-based. The arrangement: dose 3 mg/kg, time < 24 hr, route oral. To be noted: in vivo. In short, it runs like this: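 Fasted male Wistar rats; compound in water for injection, given i.v. (2 mL/kg) or p.o. (10 mL/kg). Plasma exposure measured as AUC0-24hr.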
Series [10] has as its target Voltage-gated inwardly rectifying potassium channel KCNH2 (Homo sapiens, UniProt Q12809). Kind of series: Inhibition of human ERG expressed in HEK293 cells by whole-cell patch clamp assay. It counts as cell-based.
A short description of series [11]: Fraction unbound in rat brain at 1 uM by equilibrium dialysis. It counts as ADME, tissue-based.

A value given as a limit tells only on which side of the number the result lay.

For orientation: pKa means the pH at which an ionisable group is half protonated. High values mean a group that holds its proton tightly, low ones a group that gives up its proton readily. What is called IC50 is the concentration that gives 50% inhibition. A high value points to weaker potency in that assay. Usually AUC(0-t) stands for exposure summed from dosing to a finite time, without extrapolation to infinity. Read a high AUC(0-t) as more exposure. Broadly, the fraction unbound is free concentration divided by total concentration.

Chain of Voltage-gated inwardly rectifying potassium channel KCNH2 (Q12809 whole entry): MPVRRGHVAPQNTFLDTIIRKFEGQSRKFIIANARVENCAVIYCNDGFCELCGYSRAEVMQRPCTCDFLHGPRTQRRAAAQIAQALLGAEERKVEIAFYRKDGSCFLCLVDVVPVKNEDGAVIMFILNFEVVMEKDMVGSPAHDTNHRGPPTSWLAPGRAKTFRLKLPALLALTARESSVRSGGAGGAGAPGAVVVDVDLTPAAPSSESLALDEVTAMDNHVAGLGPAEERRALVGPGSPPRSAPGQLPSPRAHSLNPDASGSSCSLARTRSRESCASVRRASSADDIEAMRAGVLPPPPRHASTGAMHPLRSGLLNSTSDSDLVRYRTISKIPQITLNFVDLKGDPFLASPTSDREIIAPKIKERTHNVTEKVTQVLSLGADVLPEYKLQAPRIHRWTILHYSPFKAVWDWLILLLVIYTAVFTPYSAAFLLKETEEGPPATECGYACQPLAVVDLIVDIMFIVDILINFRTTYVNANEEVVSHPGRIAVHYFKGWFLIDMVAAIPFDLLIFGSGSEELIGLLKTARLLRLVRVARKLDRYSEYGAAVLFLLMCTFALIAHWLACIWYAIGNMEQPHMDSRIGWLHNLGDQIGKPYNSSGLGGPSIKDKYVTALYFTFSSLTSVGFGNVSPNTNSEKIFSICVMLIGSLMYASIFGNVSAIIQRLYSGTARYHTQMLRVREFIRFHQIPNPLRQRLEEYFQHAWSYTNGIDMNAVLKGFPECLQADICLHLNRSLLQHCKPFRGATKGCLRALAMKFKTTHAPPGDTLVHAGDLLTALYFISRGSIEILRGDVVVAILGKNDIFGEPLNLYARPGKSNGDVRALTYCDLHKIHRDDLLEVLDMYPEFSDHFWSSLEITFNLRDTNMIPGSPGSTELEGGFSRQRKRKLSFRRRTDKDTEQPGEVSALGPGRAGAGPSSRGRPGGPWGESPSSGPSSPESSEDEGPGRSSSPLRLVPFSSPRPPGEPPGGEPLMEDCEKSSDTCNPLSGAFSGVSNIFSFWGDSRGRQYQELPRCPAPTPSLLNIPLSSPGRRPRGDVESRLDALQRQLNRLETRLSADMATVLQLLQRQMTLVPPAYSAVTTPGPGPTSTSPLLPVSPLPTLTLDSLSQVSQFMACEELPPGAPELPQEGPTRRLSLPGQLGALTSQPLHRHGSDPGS

With `Cl.Cl.O=C(CN1CCOCC1)Nc1ccc(OC2CCN(C3CCC3)CC2)cc1`, the Activity result in [1], in series [4], in [6] and in [7] was “Non-Toxic” throughout. Also, the Kp in series [2] was found to be 0.93. The same compound had a pKa in series [3] of 4.9. For the same compound, in series [5], the remaining at 0.5 h is less than 5%. Besides, the IC50 is greater than 45 µM in series [8] and greater than 10 µM in [10]. The compound further had an AUC(0-t) at 24 h in series [9] of 626 ng·h/mL. The unbound share (fraction unbound) at 1 µM in series [11] is 0.57.

(Values after ChEMBL document CHEMBL4368912, “Discovery and Development of N-[4-(1-Cyclobutylpiperidin-4-yloxy)phenyl]-2-(morpholin-4-yl)acetamide Dihydrochloride (SUVN-G3031): A Novel, Potent, Selective, and Orally Active Histamine H3 Receptor Inverse Agonist with Robust Wake-Promoting Activity” (J Med Chem, 2019).)
